Active and inactive are the calls of the source. Unless noted, no rule for the calls is given here.
Assays:
[1] = biological target: Pantothenate synthetase (Mycobacterium tuberculosis (strain ATCC 25618 / H37Rv)) (UniProt P9WIL5); test: Recombinant Mtb pantothenate synthetase (PanC) inhibitors, coupled enzyme, confirmatory (AID 375); conditions: coupled enzyme assay; at 10 µM, stronger effect = higher value;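 also: 0% = full reaction with vehicle and 100% = no enzyme background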
[2] = reducers of endogenous Her2 protein level, primary screen, SKBR3 breast tumor cells, AlphaScreen, ATP viability (AID 461;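 active = Her2 level under about 52% in both replicate screens, with viability over 70% of control, limit read from the data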;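 as to Her2 level: lower value means less Her2 protein in the cells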;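 as to viability: percent of carrier control wells set as 100% viability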); conditions: 18-24 h, measured here: SKBR3 viability, ATP luminescence, at 10 µM
[3] = biological target: Receptor tyrosine-protein kinase erbB-2 (Homo sapiens) (UniProt P04626); test: as above; conditions: 18-24 h, at 10 µM, stronger effect = lower value
Sequence of Receptor tyrosine-protein kinase erbB-2 (Homo sapiens) (P04626 whole entry, looked up): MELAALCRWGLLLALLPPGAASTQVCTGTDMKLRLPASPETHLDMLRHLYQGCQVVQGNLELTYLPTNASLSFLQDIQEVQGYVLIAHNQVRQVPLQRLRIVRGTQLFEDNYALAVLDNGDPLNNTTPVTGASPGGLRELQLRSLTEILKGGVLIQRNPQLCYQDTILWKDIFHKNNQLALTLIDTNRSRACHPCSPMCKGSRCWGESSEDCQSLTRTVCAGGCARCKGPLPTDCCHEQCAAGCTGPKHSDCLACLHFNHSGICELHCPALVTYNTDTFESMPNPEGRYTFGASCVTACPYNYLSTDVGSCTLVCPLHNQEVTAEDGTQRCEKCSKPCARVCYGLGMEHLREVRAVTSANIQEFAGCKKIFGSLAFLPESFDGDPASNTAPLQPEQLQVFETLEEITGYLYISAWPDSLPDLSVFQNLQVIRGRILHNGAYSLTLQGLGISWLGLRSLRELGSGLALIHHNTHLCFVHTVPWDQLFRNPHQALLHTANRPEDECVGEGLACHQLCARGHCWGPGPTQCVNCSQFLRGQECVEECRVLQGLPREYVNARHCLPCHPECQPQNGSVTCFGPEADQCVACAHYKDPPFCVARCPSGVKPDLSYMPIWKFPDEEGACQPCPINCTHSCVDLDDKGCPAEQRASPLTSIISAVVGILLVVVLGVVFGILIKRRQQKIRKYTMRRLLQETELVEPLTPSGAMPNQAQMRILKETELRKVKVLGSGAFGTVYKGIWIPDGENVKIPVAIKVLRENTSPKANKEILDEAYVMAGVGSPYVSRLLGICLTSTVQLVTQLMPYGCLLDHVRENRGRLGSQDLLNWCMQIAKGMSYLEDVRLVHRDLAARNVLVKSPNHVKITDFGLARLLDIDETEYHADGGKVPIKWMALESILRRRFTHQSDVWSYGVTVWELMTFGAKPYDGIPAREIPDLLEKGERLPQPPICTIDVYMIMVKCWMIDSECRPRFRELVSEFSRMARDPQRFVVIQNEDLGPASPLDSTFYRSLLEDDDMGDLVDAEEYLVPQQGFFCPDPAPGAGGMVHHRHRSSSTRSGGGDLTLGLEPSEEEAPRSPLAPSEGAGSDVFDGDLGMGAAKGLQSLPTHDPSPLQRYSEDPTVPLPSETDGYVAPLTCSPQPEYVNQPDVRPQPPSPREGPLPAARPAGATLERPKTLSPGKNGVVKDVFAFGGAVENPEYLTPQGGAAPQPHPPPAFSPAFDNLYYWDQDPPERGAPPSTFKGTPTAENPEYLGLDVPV

[4] = SK-BR-3 cell growth inhibitors, pilot screen, 24 h, human (AID 572;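 active = viability at or below 10% of carrier control in both of two separate runs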;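 also: compound exposure lasted between 18 and 24 h rather than exactly 24 h; 100% = carrier-treated control wells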); conditions: SK-BR-3 viability, CellTiter-Glo luminescence, at 10 µM, stronger effect = lower value
[5] = HUVEC growth inhibition – cell-based, human, primary screen (AID 575;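 active = viability at or below 30% in both replicate assays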;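 also: 100% = median of untreated cell wells with 0.1% DMSO on each plate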); conditions: HUVEC proliferation, CellTiter-Glo luminescence, 72 h; at 10 µM; stronger effect = lower value
Summary of the method: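 Test system: primary human umbilical vein endothelial cells. Quantity: 1250 cells/well. Compound: single 10 µM dose, 0.1% DMSO, from 5x medium stock. Timing: 72 h treatment at 37 °C. Detection: ATP-based CellTiter-Glo luminescent read. Benchmarks: vehicle and MePR control wells. Format: 384-well plates coated with collagen.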

[6] = growth inhibitors of H69AR lung tumor, primary screen, human, duplicate replicates (AID 580;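 active = viability at or under a set limit in both replicates, limit being median viability minus 3 SD, cut at about 48% in these data, passing the limit was not always enough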;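 also: 100% = mean luminescence of untreated wells and 0% = no signal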); conditions: H69AR lung tumor cells viability, ATP luminescence, 72 h; at 10 µM; stronger effect = lower value
[7] = reversal of MRP1-mediated doxorubicin resistance, pilot screen, H69AR cells, doxorubicin co-treatment (AID 601;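 active = viability loss from added drug above about 55%, and viability with drug at most 40%, in both replicates, limit read from the data, passing the limit was not always enough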); conditions: CellTiter-Glo, 72 h, at 10 µM; for differential viability (reversal): stronger effect = higher value
[8] = 384-well plate pilot, post-Golgi transport modulator project, inhibition of yeast transport mutant growth (AID 636; in the data active = inhibition above about 31%); conditions: absorbance 615 nm, about 18 h, stronger effect = higher value
[9] = growth suppression of yeast trafficking mutant, preliminary HTS, modulators of trafficking downstream of Golgi apparatus project, 1536-format plate, OD 615 nm (AID 637; in the data active = inhibition above about 30%); conditions: yeast transport mutant growth, absorbance 615 nm, 18 h; stronger effect = higher value
[10] = H69AR cells + 2 uM doxorubicin, measured here: viability with 2 uM doxorubicin, stronger effect = lower value
[11] = H69AR cells, compound alone cytotoxicity

Sequence of Pantothenate synthetase (Mycobacterium tuberculosis (strain ATCC 25618 / H37Rv)) (P9WIL5 whole entry, looked up): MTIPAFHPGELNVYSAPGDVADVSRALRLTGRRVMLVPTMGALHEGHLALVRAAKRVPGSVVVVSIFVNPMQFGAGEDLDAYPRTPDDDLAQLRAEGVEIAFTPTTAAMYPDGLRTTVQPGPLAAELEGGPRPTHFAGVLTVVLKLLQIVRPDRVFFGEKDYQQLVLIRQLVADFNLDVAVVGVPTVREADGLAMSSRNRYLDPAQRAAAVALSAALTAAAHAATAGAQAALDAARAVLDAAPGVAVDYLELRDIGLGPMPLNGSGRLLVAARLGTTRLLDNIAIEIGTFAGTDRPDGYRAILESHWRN

**Q.** Which inhibition [1] does the source give for COc1ccc(C(=O)N2CCCC2=O)cc1 here?
**A.** Its inhibition is 10% (inactive).

**Q.** And the viability [2]?
**A.** Its viability is 110%.

**Q.** What about the Her2 level [3] of the same compound?
**A.** The Her2 level was 94.5% (inactive).

**Q.** And the viability [4]?
**A.** The viability was 110% (inactive).

**Q.** What about the viability [5] of the same compound?
**A.** The viability was 119% (inactive).

**Q.** What about the viability [6] of the same compound?
**A.** Its viability is 103% (inactive).

**Q.** What about the differential viability (reversal) ([7]; H69AR cells + 2 uM doxorubicin) of the same compound?
**A.** Its differential viability (reversal) is 13.5% (inactive).

**Q.** And the viability [7, 10]?
**A.** The viability was 89.1%.

**Q.** What about the viability [7, 11] of the same compound?
**A.** Its viability is 103%.

**Q.** Which inhibition [1] does the source give for CCC(NC(C)C)C(O)c1ccc(O)c2[nH]c(=O)ccc12 (stereo not drawn) here?
**A.** Its inhibition is 0% (inactive).

**Q.** With CC(C)COC(=O)C(C#N)c1nc2ccccc2nc1N1CCN(Cc2ccccc2)CC1 (stereo not drawn) as the compound, how does the inhibition [1] read?
**A.** Its inhibition is 0% (inactive).

**Q.** Which inhibition [1] does the source give for Cc1oc(-c2ccccc2F)nc1CS(=O)(=O)CC(=O)NCc1ccco1 here?
**A.** Its inhibition is 0% (inactive).

**Q.** With COC(=O)c1ccccc1NC(=O)Nc1cc(C)cc(C)n1 as the compound, how does the inhibition [1] read?
**A.** Its inhibition is 2% (inactive).

**Q.** What does the source list for CCC(COC(=O)c1cc(OC)c(OC)c(OC)c1)(c1ccccc1)N(C)C (stereo not drawn)?
**A.** inhibition [1]: 2% (inactive); viability [2]: 87.5%; Her2 level [3]: 107% (inactive); viability [4]: 87.5% (inactive); viability [5]: 104% (inactive); viability [6]: 87.6% (inactive); differential viability (reversal) ([7]; H69AR cells + 2 uM doxorubicin): 11.9% (inactive); viability [7, 10]: 75.7%; viability [7, 11]: 87.6%

**Q.** With O=c1[nH]c2c(s1)C(c1ccco1)C1C3CCC(C3)C1S2 (stereo not drawn) as the compound, how does the inhibition [1] read?
**A.** Its inhibition is 0% (inactive).

**Q.** Which inhibition [1] does the source give for COc1ccc(N(CC(=O)NCCSC(C)(C)C)S(C)(=O)=O)c(OC)c1 here?
**A.** Its inhibition is 2% (inactive).

**Q.** For COC(=O)c1c(N)sc(C(=O)N2CCOCC2)c1C, which inhibition [1] is on record?
**A.** Its inhibition is 0% (inactive).

**Q.** Which inhibition [1] does the source give for CCCCN(CCCC)CCCOC(=O)c1ccc(N)cc1 here?
**A.** The inhibition was 0% (inactive).

**Q.** Which results are given for C[N+]1(C)CCc2cc3c(cc2[C@H]1[C@@H]1OC(=O)c2c1ccc1c2OCO1)OCO3?
**A.** inhibition [1]: 0% (inactive); viability [2]: 89.5%; Her2 level [3]: 102% (inactive); viability [4]: 89.5% (inactive); viability [5]: 87.1% (inactive); viability [6]: 113% (inactive); differential viability (reversal) ([7]; H69AR cells + 2 uM doxorubicin): 7.33% (inactive); viability [7, 10]: 105%; viability [7, 11]: 113%

**Q.** With CC(C)OC(=O)CSc1nnc(-c2cccnc2)n1Cc1ccccc1 as the compound, how does the inhibition [1] read?
**A.** Its inhibition is 3% (inactive).

**Q.** With COc1ccc(C)cc1NS(=O)(=O)c1ccc(NS(=O)(=O)c2ccc(NC(C)=O)cc2)cc1 as the compound, how does the inhibition [1] read?
**A.** Its inhibition is 1% (inactive).

**Q.** For COCCOC(=O)C1=C(N)Oc2c(c(=O)oc3ccccc23)C1c1ccncc1 (stereo not drawn), which inhibition [1] is on record?
**A.** Its inhibition is 10% (inactive).

**Q.** What about the viability [2] of the same compound?
**A.** Its viability is 122%.

**Q.** What about the Her2 level [3] of the same compound?
**A.** The Her2 level was 72% (inactive).

**Q.** And the viability [4]?
**A.** The viability was 122% (inactive).

**Q.** What about the viability [5] of the same compound?
**A.** The viability was 98.5% (inactive).

**Q.** And the viability [6]?
**A.** The viability was 92% (inactive).

**Q.** And the differential viability (reversal) ([7]; H69AR cells + 2 uM doxorubicin)?
**A.** Its differential viability (reversal) is 4.34% (inactive).

**Q.** And the viability [7, 10]?
**A.** Its viability is 87.7%.

**Q.** What about the viability [7, 11] of the same compound?
**A.** The viability was 92%.

**Q.** What about the inhibition [8] of the same compound?
**A.** Its inhibition is -2.76% (inactive).

**Q.** What about the inhibition [9] of the same compound?
**A.** The inhibition was -2.22% (inactive).

**Q.** With OCCOCC#CCN1CCOCC1 as the compound, how does the inhibition [1] read?
**A.** The inhibition was 0% (inactive).

**Q.** And the viability [2]?
**A.** The viability was 102%.

**Q.** And the Her2 level [3]?
**A.** The Her2 level was 114% (inactive).

**Q.** And the viability [4]?
**A.** The viability was 102% (inactive).

**Q.** What about the viability [5] of the same compound?
**A.** Its viability is 101% (inactive).

**Q.** What about the viability [6] of the same compound?
**A.** The viability was 93.8% (inactive).

**Q.** And the differential viability (reversal) ([7]; H69AR cells + 2 uM doxorubicin)?
**A.** Its differential viability (reversal) is 3.84% (inactive).

**Q.** And the viability [7, 10]?
**A.** The viability was 89.9%.

**Q.** What about the viability [7, 11] of the same compound?
**A.** Its viability is 93.8%.

**Q.** And the inhibition [8]?
**A.** The inhibition was -1.45% (inactive).

**Q.** What about the inhibition [9] of the same compound?
**A.** The inhibition was 1.31% (inactive).

**Q.** What does the source list for O=C(c1sc2ccccc2c1Cl)N1CCC2(CC1)OCCO2?
**A.** inhibition [1]: 0% (inactive); viability [2]: 90.5%; Her2 level [3]: 136% (inactive); viability [4]: 90.5% (inactive); viability [5]: 94.7% (inactive); viability [6]: 109% (inactive); differential viability (reversal) ([7]; H69AR cells + 2 uM doxorubicin): 6.83% (inactive); viability [7, 10]: 102%; viability [7, 11]: 109%; inhibition [8]: 0.13% (inactive); inhibition [9]: -7.5% (inactive)

**Q.** For CCOC(=O)C1CCCCC12C(C#N)=C(N)Oc1n[nH]c(C)c12 (stereo not drawn), which inhibition [1] is on record?
**A.** The inhibition was 0% (inactive).

**Q.** And the viability [2]?
**A.** Its viability is 91.5%.

**Q.** What about the Her2 level [3] of the same compound?
**A.** The Her2 level was 94.5% (inactive).

**Q.** What about the viability [4] of the same compound?
**A.** The viability was 91.5% (inactive).

**Q.** And the viability [5]?
**A.** Its viability is 96% (inactive).

**Q.** And the viability [6]?
**A.** The viability was 93.3% (inactive).

**Q.** What about the differential viability (reversal) ([7]; H69AR cells + 2 uM doxorubicin) of the same compound?
**A.** The differential viability (reversal) was -6.3% (inactive).

**Q.** What about the viability [7, 10] of the same compound?
**A.** Its viability is 99.6%.

**Q.** And the viability [7, 11]?
**A.** The viability was 93.3%.

**Q.** What about the inhibition [8] of the same compound?
**A.** Its inhibition is 0.66% (inactive).

**Q.** And the inhibition [9]?
**A.** The inhibition was 25.1% (inactive).

**Q.** With CC(C)C(=O)N1CCN(CCN=Cc2c(O)n(C)c(=O)n(C)c2=O)CC1 as the compound, how does the inhibition [1] read?
**A.** Its inhibition is 3% (inactive).

**Q.** And the viability [2]?
**A.** Its viability is 100%.

**Q.** And the Her2 level [3]?
**A.** The Her2 level was 116% (inactive).

**Q.** What about the viability [4] of the same compound?
**A.** The viability was 100% (inactive).

**Q.** And the viability [5]?
**A.** The viability was 122% (inactive).

**Q.** What about the viability [6] of the same compound?
**A.** Its viability is 96.5% (inactive).

**Q.** What about the differential viability (reversal) ([7]; H69AR cells + 2 uM doxorubicin) of the same compound?
**A.** Its differential viability (reversal) is -0.17% (inactive).

**Q.** What about the viability [7, 10] of the same compound?
**A.** The viability was 96.7%.

**Q.** What about the viability [7, 11] of the same compound?
**A.** Its viability is 96.5%.

**Q.** What about the inhibition [8] of the same compound?
**A.** Its inhibition is -5.39% (inactive).

**Q.** And the inhibition [9]?
**A.** The inhibition was -1.48% (inactive).

**Q.** Which inhibition [1] does the source give for CCN(CC)CCN=Cc1c(O)n(CCC2=CCCCC2)c(=O)[nH]c1=O here?
**A.** The inhibition was 5% (inactive).

**Q.** What about the viability [2] of the same compound?
**A.** The viability was 90.5%.

**Q.** What about the Her2 level [3] of the same compound?
**A.** Its Her2 level is 86% (inactive).

**Q.** And the viability [4]?
**A.** The viability was 90.5% (inactive).

**Q.** What about the viability [5] of the same compound?
**A.** Its viability is 62.5% (inactive).

**Q.** And the viability [6]?
**A.** Its viability is 74.7% (inactive).

**Q.** What about the differential viability (reversal) ([7]; H69AR cells + 2 uM doxorubicin) of the same compound?
**A.** The differential viability (reversal) was -11.4% (inactive).

**Q.** And the viability [7, 10]?
**A.** Its viability is 86.1%.

**Q.** What about the viability [7, 11] of the same compound?
**A.** Its viability is 74.7%.

**Q.** What about the inhibition [8] of the same compound?
**A.** The inhibition was -5.84% (inactive).

**Q.** What about the inhibition [9] of the same compound?
**A.** Its inhibition is -4.29% (inactive).
